The values that follow come from ChEMBL document CHEMBL4602726, “Discovery of the First Vitamin K Analogue as a Potential Treatment of Pharmacoresistant Seizures” (J Med Chem, 2020).

Series [1] can be described thus: Toxicity in mouse HT22 cells assessed as inhibition of cell viability at 50 uM incubated for 48 hrs by Cell-titer-Blue dye based fluorescence spectrophotometry relative to control. Set-up: species or system HT-22. The note with it: read-out: Activity. A digest of the protocol:
(§1)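 HT-22 cells in DMEM high glucose with 10% FBS, 2000 per well. Serially diluted compound added after 12 h, incubated 48 h. […] Background subtracted, normalized to control wells.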

Series [2] is described as follows: Toxicity in mouse HT22 cells assessed as inhibition of cell viability at 10 uM incubated for 48 hrs by Cell-titer-Blue dye based fluorescence spectrophotometry relative to control. The note with it: read-out: Activity. Set-up: species or system HT-22. In outline:
as §1

A short description of series [3]: Toxicity in CF1 mouse assessed as induction of abdominal constriction measured during 1 hr observation period by writhing test. The note with it: in vivo.
A short description of series [4]: Toxicity in CF1 mouse assessed as induction of discolored urine. The note with it: in vivo.
A short description of series [5]: Toxicity in CF1 mouse assessed as induction of lethargy. The note with it: in vivo.
The nature of series [6]: Toxicity in CF1 mouse assessed as induction of lethality measured after electric stimulation after 24 hrs at >500 mg/kg. Type of series: organism-based. The note with it: in vivo.
The nature of series [7]: Toxicity in CF1 mouse assessed as induction of motor impairment during acute (1 hr) observation period up to 800 mg/kg by rotarod assay. The conditions noted are these: in vivo. Type of series: organism-based. A digest of the protocol:
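Rotarod at 6 rpm on the same animals immediately before 6 Hz stimulation, 1 h after ip dosing. A mouse falling three times within one minute was scored impaired.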

In series [8] the test system is Mus musculus. Nature of the series: Anti-seizure activity in ip dosed CF1 mouse assessed as reduction in hindlimb tonic extension during seizure measured at 1 hr by MES test. It counts as functional. In outline: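 Male CF-1 mice, n=8 per dose, dosed ip as 0.5% HPMC suspension, tested 1 h later. Corneal 60 Hz, 50 mA, 2 s shock after 0.5% tetracaine applied to eyes. Protection = absence of hindlimb tonic extension. ED50 from four dose levels.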

For series [9], the system named is Mus musculus. In words: Anti-seizure activity in ip dosed CF1 mouse assessed as attenuation of clonic forebrain seizures treated 1 hr before PTZ dosing and measured after 30 mins by scPTZ test. It counts as functional. A digest of the protocol: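 Male CF-1 mice, n=8 per dose, given compound ip in 0.5% HPMC. PTZ 85 mg/kg s.c. in the neck at 1 h. Animals observed 30 min in isolation cages for clonic spasms lasting 3–5 s; those without spasms counted protected.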

Series [10] is described as follows: Drug level in CD1 mouse plasma at 400 mg/kg, ip after 0.5 hrs by LC-MS/MS analysis. Type of series: ADME, organism-based. In outline:
(§2)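 Male mice fasted overnight and given ip dose in 95% Miglyol 840/5% DMSO. Plasma precipitated 3:1 with acetonitrile plus internal standard. Brain homogenized 3:1 in PBS, then acetonitrile extraction. LC-MS/MS in MRM mode, standard curve 1 ng/mL–10 μg/mL. Ratio = mean tissue (ng/g) over mean plasma (ng/mL) concentration.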

Series [11] is described as follows: Drug level in CD1 mouse plasma at 400 mg/kg, ip after 2 hrs by LC-MS/MS analysis. It counts as ADME, organism-based. In outline:
as §2

Series [12] in a line: Drug level in CD1 mouse plasma at 400 mg/kg, ip after 8 hrs by LC-MS/MS analysis. It counts as ADME, organism-based. In outline: as §2
The nature of series [13]: Drug level in CD1 mouse brain at 400 mg/kg, ip after 0.5 hrs by LC-MS/MS analysis. Type of series: ADME, organism-based. The conditions noted are these: read-out: Drug uptake. In outline:
as §2

A short description of series [14]: Drug level in CD1 mouse brain at 400 mg/kg, ip after 1 hr by LC-MS/MS analysis. Type of series: ADME, organism-based. The note with it: read-out: Drug uptake. In outline:
as §2

The nature of series [15]: Drug level in CD1 mouse brain at 400 mg/kg, ip after 2 hrs by LC-MS/MS analysis. It counts as ADME, organism-based. The note with it: read-out: Drug uptake. A digest of the protocol:
as §2

Series [16] is described as follows: Drug level in CD1 mouse brain at 400 mg/kg, ip after 4 hrs by LC-MS/MS analysis. It counts as ADME, organism-based. The conditions noted are these: read-out: Drug uptake. A digest of the protocol:
as §2

Series [17] in a line: Ratio of drug level in brain to plasma in CD1 mouse at 400 mg/kg, ip after 4 hrs by LC-MS/MS analysis. It counts as ADME, organism-based. The conditions noted are these: brain and plasma, read-out: BPR. In outline: as §2
Series [18] in a line: AUClast in CD1 mouse at 20 mg/kg, ip measured after 0.083 to 24 hrs by LC-MS/MS analysis. Type of series: ADME, organism-based. Set-up: time lower 0.083 hr, dose 20 mg/kg, time upper 24 hr, route intraperitoneal. The note with it: in vivo. In outline: (§3)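 Male CD-1 mice, 3 per route. Oral and ip at 20 mg/kg by gavage needle; iv at 5 mg/kg by tail vein. Vehicles were 20% DMA:40% PEG300:40% H2O for oral/iv and 5% DMSO:95% Neobee for ip. Blood sampled 0.083–24 h, plasma protein-precipitated with acetonitrile plus internal standard, LC-MS/MS (MRM). Non-compartmental analysis, linear trapezoidal AUC.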

The nature of series [19]: Cmax in CD1 mouse at 5 mg/kg, iv measured after 0.083 to 24 hrs by LC-MS/MS analysis. Type of series: ADME, organism-based. The conditions noted are these: in vivo. Set-up: dose 5 mg/kg, route intravenous. A digest of the protocol:
as §3

Series [20] is described as follows: Cmax in CD1 mouse at 20 mg/kg, po measured after 0.083 to 24 hrs by LC-MS/MS analysis. It counts as ADME, organism-based. The arrangement: dose 20 mg/kg, route oral. The note with it: in vivo. A digest of the protocol: as §3
The nature of series [21]: AUClast in CD1 mouse at 5 mg/kg, iv measured after 0.083 to 24 hrs by LC-MS/MS analysis. Type of series: ADME, organism-based. Set-up: dose 5 mg/kg, time upper 24 hr, time lower 0.083 hr, route intravenous. The conditions noted are these: in vivo. In outline: as §3
The nature of series [22]: AUClast in CD1 mouse at 20 mg/kg, po measured after 0.083 to 24 hrs by LC-MS/MS analysis. Set-up: time 0.083-24 hr, dose 20 mg/kg, route oral. The note with it: in vivo. Type of series: ADME, organism-based. In outline:
as §3

The nature of series [23]: Oral bio availability in CD1 mouse at 20 mg/kg measured after 0.083 to 24 hrs by LC-MS/MS analysis. It counts as ADME, organism-based. The conditions noted are these: in vivo. In outline: as §3
Series [24] addresses T1, Cytochrome P450 2C8 (Homo sapiens, UniProt P10632).
T1 sequence (P10632 whole entry): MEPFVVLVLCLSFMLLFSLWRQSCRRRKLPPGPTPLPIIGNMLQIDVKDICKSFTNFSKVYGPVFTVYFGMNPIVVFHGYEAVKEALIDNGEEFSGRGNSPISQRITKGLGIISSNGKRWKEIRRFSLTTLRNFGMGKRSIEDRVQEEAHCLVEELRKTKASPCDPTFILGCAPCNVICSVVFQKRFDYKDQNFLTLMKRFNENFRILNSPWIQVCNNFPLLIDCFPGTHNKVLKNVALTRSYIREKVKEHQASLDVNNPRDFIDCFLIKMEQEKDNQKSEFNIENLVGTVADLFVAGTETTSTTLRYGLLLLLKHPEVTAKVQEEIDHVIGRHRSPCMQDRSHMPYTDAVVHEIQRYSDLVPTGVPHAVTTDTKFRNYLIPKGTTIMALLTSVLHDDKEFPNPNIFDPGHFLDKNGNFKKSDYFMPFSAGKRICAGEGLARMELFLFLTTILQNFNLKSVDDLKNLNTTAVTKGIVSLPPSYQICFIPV
Nature of the series: Inhibition of CYP2C8 in human liver microsomes using isoform-specific probe substrates incubated for 15 to 30 mins by LC-MS/MS analysis. Type of series: ADME. A digest of the protocol: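 Pooled mixed-gender human liver microsomes 0.2 mg/mL in 100 mM potassium phosphate with 2 mM NADPH. Isoform-specific probe substrates near Km. Organic solvent ≤1% final. Incubated 37°C for 15–30 min, quenched with acetonitrile plus internal standard. Probe metabolites measured by LC-MS/MS; percent inhibition versus vehicle, IC50 by variable-slope sigmoid fit.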
On the technique in general: Liver microsomes are vesicles of endoplasmic reticulum, rich in cytochrome P450 enzymes.

On to `CC(C)CCNC1=CC(=O)c2ccccc2C1=O`, for which the inhibition at 48 h, 50 µM in series [1] is 17.8%. The inhibition at 48 h, 10 µM in series [2] was 11.9%. Further, the Activity entry was “Toxic” in series [3]; “Toxic” in series [4]; “Toxic” in [5]; “Toxic” in [6]; “Non-Toxic” in [7]. Moreover, the figures for the median effective dose (ED50) in series [8] and in series [9] were 108 mg/kg and 349 mg/kg, respectively. Besides, the concentration at 0.5 h was determined as 1260 ng/mL in [10] and 3320 ng/g in series [13]. In addition, the results for the concentration at 2 h in series [11] and in series [15] were 2750 ng/mL and 4930 ng/g, respectively. In series [12], this compound returned a concentration at 8 h of 3220 ng/mL. The concentration at 1 h in [14] was 3940 ng/g. The concentration at 4 h in series [16] was 3760 ng/g. Also, in series [17], the Kp at 4 h came to 1. In addition, the AUC(0-t) – broadly, the area under the concentration-time curve up to a stated or last time point – in series [18] came to 1720 ng·h/mL; in series [21], 636 ng·h/mL; in [22] it was 903 ng·h/mL. Besides, the Cmax (commonly the highest concentration seen after dosing) in series [19] is 1910 ng/mL; in series [20], 1020 ng/mL. In addition, in series [23], the F is listed as 35.9%. In addition, the IC50 (in general, the concentration that inhibits the measured activity by half) in [24] was found to be 54.1 µM.
